Measurements as given in ChEMBL document CHEMBL4028857, “Anchimerically Activated ProTides as Inhibitors of Cap-Dependent Translation and Inducers of Chemosensitization in Mantle Cell Lymphoma” (J Med Chem, 2017).
pIC50: −log10 of the molar value. Active and inactive are the calls of the source. No cut-off for these calls is given here.

How the values were obtained:
[1] = Half life in HEPES buffer at 80 uM at pH 7.2 by RP-HPLC analysis; type: physicochemical
In short: (§1)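 Compound at 80 µM in 20 mM HEPES (pH 7.2 or 2.0) incubated at 37 °C; aliquots analyzed by RP-HPLC at 0, 1, 4, 6, 12, 18 and 24 h to follow methylthioalkyl deprotection and derive half-life.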

[2] = Half life in HEPES buffer at 80 uM at pH 2 by RP-HPLC analysis; type: physicochemical; in short: as §1
Granta-519 [3] = experiment: Prodrug activation in human GRANTA-519 cells assessed as 9-((2R,3R,4S,5R)-5-(((((2-(1H-Indol-3-yl)ethyl)amino)-(hydroxy)phosphoryl)oxy)methyl)-3,4-dihydroxytetrahydrofuran-2-yl)-2-amino-7-(2-(4-chlorophenoxy)ethyl)-6-oxo-6,9-dihydro-1H-purin-7-ium formation per 5 million cells at 150 uM after 12 hrs by LC-MS/MS analysis; type: cell-based; settings: granta-519, 12 h
In short: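 Five million MCL cells in RPMI/10% FBS with penicillin, streptomycin and L-glutamine were exposed to compound (150 µM) for 12 h at 37 °C. Cells were washed in cold PBS, extracted in MeOH/NH4OAc (60:40) with 80 fmol internal standards, freeze-thawed three times, then filtered and dried. Residue was taken up in HEPES for LC-MS/MS, quantified against an internal-standard curve.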

Z-138 = experiment: Antiproliferative activity against human Z138 cells preincubated for 48 hrs followed by thymidine addition measure after 16 hrs by Thymidine incorporation assay; type: functional, cell-based
In short: (§2)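 MCL lines treated 48 h with compound re-added daily, alone or with co-drug (ibrutinib 25 µM where used), then thymidine added for a further 16 h; proliferation read as thymidine incorporation.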

[4] = Antiproliferative activity against human Mino cells at 200 uM preincubated for 48 hrs followed by thymidine addition measure after 16 hrs by Thymidine incorporation assay; type: functional; in short: as §2
Granta-519 [5] = experiment: Antiproliferative activity against human GRANTA-519 cells after 48 hrs by Annexin V/propidium iodide based flow cytometric analysis; type: functional, cell-based; settings: Granta-519, 48 h
In short: (§3)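 MCL lines treated 48 h with compound re-added daily (alone or with co-drug; ibrutinib 25 µM), then survival assessed by Annexin V/PI flow cytometry.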

[6] = target: Eukaryotic translation initiation factor 4E (Homo sapiens) (UniProt P06730); experiment: Inhibition of eIF4E in human Mino cells assessed as increase in p27 protein expression after 48 hrs by Western blot method; type: cell-based
In short: (§4)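 MCL lines treated 48 h with compound; protein quantified and Western blotted with eIF4E, eIF4G, actin, c-Myc and Bcl-2 antibodies.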

[7] = target: Eukaryotic translation initiation factor 4E (Homo sapiens) (UniProt P06730); experiment: Inhibition of eIF4E in human GRANTA-519 cells assessed as down regulation of Bcl-2 protein expression at 50 to 200 uM after 48 hrs by Western blot method; type: cell-based; in short: as §4
[8] = target: Eukaryotic translation initiation factor 4E (Homo sapiens) (UniProt P06730); experiment: Inhibition of eIF4E in human Mino cells assessed as down regulation of Bcl-2 expression at 50 to 200 uM after 48 hrs by Western blot method; type: cell-based; in short: as §4
[9] = target: Eukaryotic translation initiation factor 4E (Homo sapiens) (UniProt P06730); experiment: Inhibition of eIF4E in human Mino cells assessed as down regulation of c-Myc mRNA expression at 100 uM by RT-PCR based RNA Immunoprecipitation; type: cell-based
In short: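 RNA-immunoprecipitation on Mino cells with a RNA-binding protein immunoprecipitation kit.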

[10] = target: Eukaryotic translation initiation factor 4E (Homo sapiens) (UniProt P06730); experiment: Inhibition of eIF4E in human Mino cells assessed as potentiation of doxorobucin induced antiproliferation at 100 uM preincubated for 48 hrs followed by thymidine addition measure after 16 hrs by Thymidine incorporation assay; type: cell-based; in short: as §2
[11] = Cytotoxicity against human Mino cells assessed as reduction in cell survival at 100 uM after 48 hrs in presence of doxorubicin by Annexin V/propidium iodide based flow cytometric analysis; in short: as §3
[12] = target: Eukaryotic translation initiation factor 4E (Homo sapiens) (UniProt P06730); experiment: Inhibition of eIF4E in human Mino cells assessed as potentiation of ibrutinib induced antiproliferation at 100 uM preincubated for 48 hrs followed by thymidine addition measure after 16 hrs by Thymidine incorporation assay; type: cell-based; in short: as §2
[13] = target: Eukaryotic translation initiation factor 4E (Homo sapiens) (UniProt P06730); experiment: Inhibition of eIF4E in human Mino cells assessed as down regulation of c-Myc protein expression at 100 uM after 48 hrs in presence of ibrutinib by Western blot analysis; type: cell-based; in short: as §4
[14] = target: Eukaryotic translation initiation factor 4E-binding protein 1 (Homo sapiens) (UniProt Q13541); experiment: Inhibition of 4EBP1 phosphorylation at Ser 65 residues in human Mino cells at 100 uM after 48 hrs by Western blot analysis; type: cell-based; in short: as §4
[15] = AUC (0 to 8 hrs) in Sprague-Dawley rat plasma at 2.5 mg/kg, iv by LC-MS/MS analysis; type: ADME, organism-based; design: time < 8 hr, dose 2.5 mg/kg, route intravenous
In short: (§5)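 Female Sprague-Dawley rats (250-274 g, n=3, catheterized femoral/jugular veins) dosed once p.o. by gavage (25 mg/kg) then, after a 3-day washout, i.v. (2.5 mg/kg). Formulation: 10 mg/mL in 0.5% aqueous CMC with 5% DMSO. Serial blood draws to 480 min into K2EDTA; plasma protein-precipitated with acetonitrile plus internal standards; LC-MS/MS (positive MRM); non-compartmental PK; %F from dose-normalized AUC per rat.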

Rattus norvegicus [16] = experiment: Clearance in Sprague-Dawley rat at 2.5 mg/kg, iv by LC-MS/MS analysis; type: ADME, organism-based; settings: in vivo; in short: as §5
[17] = Oral bioavailability in Sprague-Dawley rat at 25 mg/kg by LC-MS/MS analysis; type: ADME, organism-based; settings: in vivo; in short: as §5
Rattus norvegicus [18] = experiment: AUC (0 to 8 hrs) in Sprague-Dawley rat plasma assessed as 9-((2R,3R,4S,5R)-5-(((((2-(1H-Indol-3-yl)ethyl)amino)-(hydroxy)phosphoryl)oxy)methyl)-3,4-dihydroxytetrahydrofuran-2-yl)-2-amino-7-(2-(4-chlorophenoxy)ethyl)-6-oxo-6,9-dihydro-1H-purin-7-ium at 25 mg/kg, po by LC-MS/MS analysis; type: ADME, organism-based; design: time < 8 hr, dose 25 mg/kg, route oral; settings: in vivo; in short: as §5
Rattus norvegicus [19] = experiment: AUC (0 to 8 hrs) in Sprague-Dawley rat plasma assessed as 9-((2R,3R,4S,5R)-5-(((((2-(1H-Indol-3-yl)ethyl)amino)-(hydroxy)phosphoryl)oxy)methyl)-3,4-dihydroxytetrahydrofuran-2-yl)-2-amino-7-(2-(4-chlorophenoxy)ethyl)-6-oxo-6,9-dihydro-1H-purin-7-ium at 2.5 mg/kg, iv by LC-MS/MS analysis; type: ADME, organism-based; design: time < 8 hr, dose 2.5 mg/kg, route intravenous; settings: in vivo; in short: as §5
[20] = Cmax in Sprague-Dawley rat at 25 mg/kg, po measured at 30 mins post dose by LC-MS/MS analysis; type: ADME, organism-based; design: dose 25 mg/kg, route oral; settings: in vivo; in short: as §5
[21] = Cytotoxicity against human Mino cells assessed as reduction in cell survival at 100 uM after 48 hrs in presence of dexamethasone by Annexin V/propidium iodide based flow cytometric analysis; in short: as §3
Plasma = experiment: Prodrug activation in Sprague-Dawley rat assessed as Hint1 mediated 2-amino-7-(2-(4-chlorophenoxy)ethyl)-9-((2R,3R,4S,5R)-3,4-dihydroxy-5-(phosphonooxymethyl)tetrahydrofuran-2-yl)-6-oxo-6,9-dihydro-1H-purin-7-ium formation in plasma at 2.5 mg/kg, iv or 25 mg/kg, po by LC-MS/MS analysis; type: organism-based; settings: in vivo; in short: as §5

Sequence of Eukaryotic translation initiation factor 4E (Homo sapiens) (P06730 whole entry): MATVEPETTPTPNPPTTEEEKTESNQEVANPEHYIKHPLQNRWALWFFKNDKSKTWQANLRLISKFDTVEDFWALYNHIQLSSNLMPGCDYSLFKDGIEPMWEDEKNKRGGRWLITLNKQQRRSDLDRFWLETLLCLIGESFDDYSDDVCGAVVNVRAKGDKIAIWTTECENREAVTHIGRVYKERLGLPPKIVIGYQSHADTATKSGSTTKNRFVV
Sequence of Eukaryotic translation initiation factor 4E-binding protein 1 (Homo sapiens) (Q13541 whole entry): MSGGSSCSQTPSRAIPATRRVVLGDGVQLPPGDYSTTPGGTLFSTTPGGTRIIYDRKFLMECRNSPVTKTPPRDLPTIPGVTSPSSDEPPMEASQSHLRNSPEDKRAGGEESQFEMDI

`CSCCOP(=O)(NCCc1c[nH]c2ccccc12)OC[C@H]1O[C@@H](n2c[n+](CCOc3ccc(Cl)cc3)c3c(=O)[nH]c(N)nc32)[C@H](O)[C@@H]1O` (stereo partly drawn) showed a half-life at 80 µM [1] of 8.5 h, a half-life at 80 µM [2] of 5 h and a Drug metabolism (Granta-519 [3]) of 0.33 pmol. For the same molecule, the Activity (Z-138) was “Dose-dependent effect”, the Activity [4] was 100% and the pIC50 (Granta-519 [5]) was less than 3.70. The inhibition [6] was “Dose-dependent effect”, the inhibition [7] was “inactive” and the inhibition [8] was “inactive”. The inhibition [9] was “inactive”, the inhibition [10] was “Active” and the Activity [11] was “Non-Toxic”. The inhibition [12] was “Active”, the inhibition [13] was “Active” and the inhibition [14] was “inactive”. It also gave an AUC(0-t) at 8 h [15] of 23.3 ng·h/mL, a CL (Rattus norvegicus [16]) of 1800 mL/min/kg and a bioavailability [17] of 23%. For the same molecule, the AUC (Rattus norvegicus [18]) was 2.6 µg·min/mL, the AUC (Rattus norvegicus [19]) was 0.5 µg·min/mL and the Cmax [20] was 5 ng/mL. For the same molecule, the Activity [21] was “Toxic” and the Drug metabolism (Plasma) was “Metabolite_Notdetected”.
